CAL PDZ FP-1 – CAL PDZ peptide-binding inhibitors, primary screen, biochemical, fluorescence polarization, Cer-tagged CAL PDZ, HTS; Golgi-associated PDZ and coiled-coil motif-containing protein (Homo sapiens), Q9HD26; purified CAL PDZ, TMR-peptide fluorescence polarization, 1 h; inhibition, % at 20 µM; hit rate 0.02% among 330,000; AID 504414, 2011;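 active means highest replicate inhibition of at least 40%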;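 further: plate controls were DMSO neutral control wells for no effect and unlabeled competitor peptide control wells for full effect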
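Test system: tagged CAL PDZ domain / Buffer or medium: sodium phosphate/NaCl buffer pH 7.4 with TCEP, IgG, Thesit / Reagent: TMR-labelled reporter peptide T*-PRC34 bound in PDZ groove / Compound dosing: single point, 20 µM / Schedule: 1 h incubation at room temperature before polarization reading / Technique: fluorescence polarization (mP) / Benchmarks: unlabelled peptide, DMSO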
miR-122 sensor – miR-122 Renilla sensor signal increase in Huh7, primary screen, miR-122 inhibitor project, cell-based, single point, plate reader | Huh7 miR-122 Renilla luciferase sensor, 48 h; neutral wells = 0, positive control = 100 | activation (reporter increase), % at 12.5 µM | AID 602342, 2012 | hit rate 0.3% among 340,000;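 active means mean replicate activation score at least 90 and every replicate individually at or above 90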;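 further: higher luciferase means less miR-122 activity so hits act as miR-122 inhibitors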
SR-BI uptake up – activators of SR-BI mediated DiI-HDL uptake, primary screen, ldlA[mSR-BI] CHO cells, DiI fluorescence. hit rate 0.096% among 320,000. activation, % at 12.5 µM. 3 h; 100 = double the neutral-control signal;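 active means mean replicate activation of at least 60% and every replicate at or above 60%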;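 further: 0% = median plate neutral-control signal and 100% = twice that signal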
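Material – SR-BI-overexpressing, LDLR-lacking CHO cells · Medium – BSA-supplemented, HEPES-buffered Ham's F12, pH 7.4 · Doses – single concentration · Times – compound with DiI-HDL co-incubation, 3 h at 37 °C · Measured by – bottom-read fluorescence, 550/595 nm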
ARNT-TACC3 inh – disruptors of ARNT/TACC3 protein interaction, primary screen, biochemical, AlphaScreen, single concentration | Transforming acidic coiled-coil-containing protein 3 (Homo sapiens), Q9Y6A5 | AlphaScreen His-ARNT PAS-B/GST-TACC3 binding, luminescence; TACC3 fragment carries E629A point mutation | inhibition, % at 9.99 µM | hit rate 0.66% among 390,000 | AID 623870, 2012;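 active means mean inhibition of replicates at least 50% and at least half of replicates each reaching 50%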;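 further: 0% = complete ARNT plus TACC3 wells and 100% = ARNT alone without TACC3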
SR-BI HDL uptake – inhibitors of SR-BI mediated HDL lipid uptake, primary screen, ldlA[mSR-BI] cells, fluorescence, single point. hit rate 0.96% among 320,000. ldlA[mSR-BI] CHO cells, DiI-HDL uptake fluorescence, 3 h. Scavenger receptor class B member 1 (Mus musculus), Q61009. AID 488896, 2010. inhibition, % at 12.5 µM;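 active means mean replicate inhibition of at least 70% and a set share of replicates each scoring 70 or more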;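 further: 0% = median of neutral control wells and 100% = median of positive control wells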
Target sequence (Q61009 whole entry, looked up): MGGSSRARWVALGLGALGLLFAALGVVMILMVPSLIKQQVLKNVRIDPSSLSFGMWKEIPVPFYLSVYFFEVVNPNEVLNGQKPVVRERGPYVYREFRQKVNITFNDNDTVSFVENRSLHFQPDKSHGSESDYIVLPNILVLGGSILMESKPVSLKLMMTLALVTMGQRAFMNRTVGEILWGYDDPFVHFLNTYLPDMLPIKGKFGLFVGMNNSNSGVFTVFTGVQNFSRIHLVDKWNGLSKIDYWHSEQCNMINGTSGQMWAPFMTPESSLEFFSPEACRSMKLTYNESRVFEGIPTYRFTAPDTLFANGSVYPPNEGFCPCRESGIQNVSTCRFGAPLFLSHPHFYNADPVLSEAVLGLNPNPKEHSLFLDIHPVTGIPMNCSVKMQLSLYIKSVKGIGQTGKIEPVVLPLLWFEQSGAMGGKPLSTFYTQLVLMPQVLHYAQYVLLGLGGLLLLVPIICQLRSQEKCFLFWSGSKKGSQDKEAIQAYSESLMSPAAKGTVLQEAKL
CAL PDZ FP-2 – untagged CAL PDZ binding inhibitors, primary screen, biochemical, fluorescence polarization, HTS. Golgi-associated PDZ and coiled-coil motif-containing protein (Homo sapiens), Q9HD26. purified CAL PDZ, TMR-peptide fluorescence polarization, 1 h. inhibition, % at 24.9 µM. hit rate 0.92% among 300,000. AID 602252, 2012;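 active means mean inhibition of at least 30% with at least half of replicates also reaching 30%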;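 further: 0% = DMSO neutral control and 100% = excess unlabeled competitor peptide PRC23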
The depositor's hits bear a star; . = not tested or not shown; [ ] = remark or other dose. Most compounds without a hit are left out; they make up all but 2.1% or so of the library.

SMILES	CAL PDZ FP-1	miR-122 sensor	SR-BI uptake up	ARNT-TACC3 inh	SR-BI HDL uptake	CAL PDZ FP-2
CCOc1ccc(CCNC(=O)C2CCN(c3nn4c(=O)cc(C)nc4s3)CC2)cc1OCC	-0.6	-2.7	-72.0	4.4	72.0*	-1.0
COc1cc(-c2noc(-c3cccc(Cl)c3)n2)cc(OC)c1OC	-0.4	-6.1	-75.8	0.8	75.8*	1.3
CO[C@@H]1CN(C)C(=O)c2cc(NC(=O)Nc3ccccc3)ccc2OC[C@@H](C)N(CC2CC2)C[C@H]1C	.	-0.4[16.7 µM]	.	-0.4	.	.
C[C@H]1CN([C@@H](C)CO)C(=O)CCCn2cc(nn2)CO[C@H]1CN(C)C(=O)Nc1cccc(Oc2ccccn2)c1	.	2.7[16.7 µM]	.	.	.	.
Cc1c(NC(=O)c2cc(-c3cccs3)nc3ccccc23)c(=O)n(-c2ccccc2)n1C	-3.1	.	-76.6	-2.4	76.6*	-1.5
Cc1cc(C)n(C(=O)c2cccc(S(=O)(=O)N3CCOCC3)c2)n1	-0.2	0.4	-26.1	2.7	26.1	63.6*
Cc1ccc(-c2cc(C(=O)NCCCn3ccnc3)c3ccccc3n2)s1	-0.2	123.3*	-23.6	9.7	23.6	-19.3
CC1CCN(C(=O)COC(=O)c2ccc(N3CCCC3=O)cc2)CC1	-0.5	.	8.6	-1.2	-8.6	46.3*
COc1ccccc1/C=C1\SC(=S)N(CCC(=O)NNC(=O)c2ccccc2O)C1=O	-1.5	.	.	7.2	124.3*	.
N#Cc1ccccc1NC(=O)COC(=O)COc1ccccc1[N+](=O)[O-]	-0.5	.	21.4	-9.1	-21.4	35.4*
C[C@@H]1CN([C@@H](C)CO)S(=O)(=O)c2ccc(C3=CCCC3)cc2O[C@@H]1CN(C)Cc1ccccc1	.	3.9[16.7 µM]	.	11.0	.	.
COc1ccc(OCC(O)CN2CCC(CN3C(=O)c4cccc5cccc(c45)C3=O)CC2)cc1 (stereo not drawn)	-1.0	.	-77.1	-10.6	77.1*	-0.2
O=C(N/N=C/c1cccnc1)c1[nH]ncc1Br	-0.2	-0.5	-9.6	2.1	9.6	49.4*
COc1cccc(NC(=O)N(C)C[C@H]2Oc3cc(C#CC4(O)CCCC4)ccc3S(=O)(=O)N([C@@H](C)CO)C[C@@H]2C)c1	.	58.6[16.7 µM]	.	1.6	.	.
COCC(=O)N(C)C[C@@H]1Oc2cc(C#Cc3cccnc3)ccc2S(=O)(=O)N([C@H](C)CO)C[C@@H]1C	.	-27.7[16.7 µM]	.	-18.8	.	.
COC(=O)c1cc(NC(=O)c2cc(-c3ccc(OC)cc3)oc2C(F)(F)F)ccc1N1CCOCC1	-0.8	-8.6	-85.7	-9.0	85.7*	-1.6
FC(F)Oc1ccc(/C=N/c2c(-c3ccc(OC(F)F)cc3)nc3n2CCS3)cc1	-1.0	7.5	-73.7	-0.9	73.7*	-1.8
C[C@H]1CN([C@@H](C)CO)S(=O)(=O)c2ccc(C#CC3CC3)cc2O[C@H]1CN(C)C(=O)Nc1cc(F)ccc1F	.	2.8[16.7 µM]	.	.	.	.
O=C(c1ccc(F)cc1)N1CCCCN2[C@H](CO)[C@@H](c3ccc(-c4ccc(F)cc4)cc3)[C@H]2C1	.	1.7[16.7 µM]	.	15.8	.	.
CC1CCC(C(C)C)C(OC(=O)C2=C3c4ccccc4S(=O)(=O)N3CC2)C1 (stereo not drawn)	.	1.7	-71.4	-3.7	71.4*	-2.7
Cc1ccc(NC(=O)/C(=C\c2ccc([N+](=O)[O-])cc2)NC(=O)c2ccccc2)cc1	.	11.0	-22.4	-6.5	22.4	-1.9
CO[C@H]1CN(C)C(=O)c2ccc(NC(=O)C3CC3)cc2OC[C@H](C)N(CC2CC2)C[C@@H]1C	.	.	.	4.7	.	.
CC(C)n1nc(C(=O)Nc2cccc(S(=O)(=O)NCc3ccco3)c2)c2ccccc2c1=O	-1.5	99.1*	.	-0.6	.	-2.7
CC(=O)c1c(O)cc(C)n(-c2ccc(F)cc2)c1=O	-3.8	.	-0.5	-2.0	0.5	-1.7
COc1ccc(-c2nn(-c3ccccc3)cc2C(=O)NC(=S)NNC(=O)c2ccncc2)cc1	-5.3	15.2	-11.0	46.1*	11.0	.
SMILES	CAL PDZ FP-1	miR-122 sensor	SR-BI uptake up	ARNT-TACC3 inh	SR-BI HDL uptake	CAL PDZ FP-2
COc1cc([N+](=O)[O-])ccc1NC(=O)CSc1ccccn1	-0.9	.	-18.3	-1.5	18.3	2.5
Cc1ccc(NS(=O)(=O)c2ccccc2)c(NS(=O)(=O)c2ccccc2)c1	-1.1	.	29.5	-1.6	-29.4	-1.0
COc1ccccc1NS(=O)(=O)c1ccc(Cl)c(NC(=S)NC(=O)C2CCCC2)c1	-1.9	.	-32.7	-5.8	32.7	-2.7
COc1cc([N+](=O)[O-])ccc1NC(=O)Nc1nc2c(s1)CCCC2	0.4	.	-72.3	-3.7	72.3*	-3.7
CCC1CCCCN1CCCNC(=O)c1c(O)nc2ccccn2c1=O (stereo not drawn)	-1.2	-2.2	6.0	0.9	-6.0	78.3*
CCc1ccccc1OCC(=O)Nc1ccc(N2CCCC2)cc1C	-0.7	6.5	-68.6	-2.0	68.6	-3.7
C[N+](C)(CC#N)C/C=C\c1ccccc1	-0.4	.	6.6	-6.6	-6.6	76.0*
Cc1noc(C)c1S(=O)(=O)Nc1ccc2c(c1)CC(=O)N([C@@H](C)CO)C[C@@H](C)[C@H](CN(C)S(=O)(=O)c1cn(C)cn1)O2	.	-9.5[16.7 µM]	.	5.0	.	.
COc1ccc(NC(=O)n2ncc3c(C)cccc32)cc1	.	.	1.7	-40.8	-1.7	62.0*
CC(C)c1c(Cl)c(O)c(-c2ccccc2)c(=O)n1-c1ccc(F)cc1	-0.5	.	2.5	-64.5	-2.5	38.0*
N#CCCN(Cc1cccnc1)S(=O)(=O)c1ccc2ccccc2c1	0.3	-14.2	6.2	-15.4	-6.2	5.7
Cc1noc(C)c1NC(=O)Nc1ccc2c(c1)CC(=O)N([C@@H](C)CO)C[C@H](C)[C@H](CN(C)CC1CCCCC1)O2	.	-5.4[16.7 µM]	.	4.5	.	.
COCC(=O)N(C)C[C@H]1Oc2ncc(-c3ccccc3C)cc2C(=O)N([C@H](C)CO)C[C@@H]1C	.	1.0[16.7 µM]	.	-4.4	.	.
Cc1ccc(C(=O)Nc2cc(C(F)(F)F)ccc2N2CCCCC2)cc1[N+](=O)[O-]	.	-1.0	-20.8	-2.5	20.8	0.0
Clc1ccc(-c2nsc(N3CCOCC3)n2)c(Cl)c1	-0.8	-2.5	2.1	-6.6	-2.1	62.3*
COc1cc2oc3ccccc3c2cc1N(CC(=O)N(C)C)S(=O)(=O)c1ccc(C)cc1	-1.2	-5.3	.	-3.8	.	.
COc1ccc(S(=O)(=O)Nc2ccc(C(F)(F)F)cc2)cc1OC	-0.6	127.9*	23.9	-5.6	-23.9	0.1
Cc1ncc(CO)c(/C=N/N=C/c2ccccc2O)c1O	-0.9	.	-28.8	-4.9	28.8	1.7
CC(=O)Nc1cc(S(=O)(=O)Nc2ccc(C)cc2)c(C)cc1C	-2.1	128.6*	.	0.1	.	1.6
Cc1cccc(-c2ccc([C@@H]3[C@@H](CO)N4CCCCN(S(=O)(=O)c5cccs5)C[C@@H]34)cc2)c1	.	-10.2[16.7 µM]	.	-3.3	.	.

Screening data deposited in PubChem by Broad Institute.
